According to ChEMBL document CHEMBL1156753, “Structural studies of pterin-based inhibitors of dihydropteroate synthase” (J Med Chem, 2010):

What was measured:
[1] = target: T1, Dihydropteroate synthase (Bacillus anthracis) (UniProt Q81VW8); assay: Inhibition of Bacillus anthracis DHPS expressed in Escherichia coli BL21 (DE3) at 250 uM after 30 mins
T1 sequence (whole entry): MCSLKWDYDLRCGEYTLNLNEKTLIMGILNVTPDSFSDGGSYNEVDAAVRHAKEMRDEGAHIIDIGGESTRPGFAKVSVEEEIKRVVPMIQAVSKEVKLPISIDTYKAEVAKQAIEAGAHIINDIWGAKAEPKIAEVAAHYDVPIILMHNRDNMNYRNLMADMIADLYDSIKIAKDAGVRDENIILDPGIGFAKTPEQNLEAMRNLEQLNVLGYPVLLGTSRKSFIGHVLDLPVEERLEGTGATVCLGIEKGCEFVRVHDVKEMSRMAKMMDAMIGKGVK
Method in brief: (§1)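 Reaction held 5 μM 14C pABA, 10 μM enzymatically prepared dihydropterin diphosphate, 10 mM MgCl2, 2% DMSO, 50 mM HEPES pH 7.6, 10 ng DHPS. Product was separated by PEI-cellulose TLC and quantified by phosphorimaging as percent inhibition.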

[2] = target: T1, Dihydropteroate synthase (Bacillus anthracis); assay: Inhibition of Bacillus anthracis DHPS expressed in Escherichia coli BL21 (DE3) at 500 uM after 30 mins; method in brief: as §1
[3] = target: T2, Dihydropteroate synthase (Bacillus anthracis, UniProt Q81VW8); assay: Inhibition of Bacillus anthracis DHPS expressed in Escherichia coli BL21 (DE3) after 30 mins
T2 sequence (Q81VW8 whole entry): T1 sequence (whole entry)
Method in brief: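 Radiometric assay at 37 °C for 30 min: 5 μM 14C pABA, 10 μM enzymatically prepared dihydropterin diphosphate, 10 mM MgCl2, 2% DMSO, 50 mM HEPES pH 7.6, 5 ng DHPS, over a range of inhibitor concentrations. The reaction was stopped with acetic acid on ice. 14C dihydropteroate was separated from pABA by PEI-cellulose TLC and quantified by phosphorimaging. IC50 was obtained by curve fitting.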

[4] = target: T2, Dihydropteroate synthase; assay: Binding affinity to Bacillus anthracis DHPS expressed in Escherichia coli BL21 (DE3) after 30 mins by isothermal titration calorimetry
Method in brief: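 ITC at 25 °C in 40 mM HEPES, 4 mM MgCl2, pH 7.6; 5% DMSO added to the buffer for the inhibitor titration. Protein was dialyzed against 50 mM HEPES, 5 mM MgCl2, pH 7.6. Nineteen injections of 500 μM ligand went into 20 μM DHPS. Kd was fitted to a one-site binding model.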

In the case of Nc1nc2[nH]c(S)nc2c(=O)[nH]1, the inhibition [1] is reported as 0%.
For Nc1nc2ncc(CCNc3ccc(C(=O)O)cc3)nc2c(=O)[nH]1, the inhibition [2] was 76% and the IC50 [3] was 87.1 µM.
Compound Nc1ncc(Oc2ccccc2)c(=O)[nH]1 has an inhibition [2] of 37%.
Nc1nc2nc3c(nc2c(=O)[nH]1)CCCC3 gave an inhibition [2] of 31%.
NC(=O)c1nc[nH]c1C(N)=O gave an inhibition [2] of 32%.
Nc1nc(N)c([N+](=O)[O-])c(=O)[nH]1 was tested, and the inhibition [1] was 80% and the IC50 [3] was 109 µM.
For Nc1nc(NCCCOc2ccc(C(=O)O)cc2)c(N=O)c(=O)[nH]1, the inhibition [2] was 79%.
With CN1CC(CC(C)(C)O)=Nc2c1nc(N)[nH]c2=O the inhibition [2] was 54% and the IC50 [3] was 215 µM.
Work on Cn1c(=O)c2nc(C(=O)O)c(=O)[nH]c2n(C)c1=O yielded an inhibition [2] of 33%.
With Nc1nc2c(c(=O)[nH]1)N=C(CCNc1ccc(C(=O)O)cc1)CN2 the inhibition [2] was 100% and the IC50 [3] was 25.9 µM.
Compound Nc1ccc(C(=O)O)cc1 [AMINOBENZOIC ACID] has a Kd [4] of 5.62 µM.
Nc1nc(N)c(N=O)c(=O)[nH]1 gave an inhibition [1] of 81% and an IC50 [3] of 8 µM.
Work on Cn1c(=O)c2nc(C=O)c(=O)[nH]c2n(C)c1=O yielded an inhibition [2] of 44%.
With Nc1ccc2nc(CCc3nc4ccc(N)cc4[nH]3)[nH]c2c1 the inhibition [2] was 62%.
For CC(C(=O)O)c1nn(C)c2nc(N)[nH]c(=O)c2c1=O (centres undefined), the inhibition [2] was 97% and the IC50 [3] was 19.8 µM.
Cc1cc(/C=C2/C(=O)N=C(O)N=C2O)c(C)n1C showed an inhibition [2] of 35%.
In the case of CN1CC(C(=O)O)=Nc2c1nc(N)[nH]c2=O, the inhibition [1] is reported as 93%, the IC50 [3] is reported as 32.4 µM and the Kd [4] is reported as 5.26 µM.
With Nc1nnc(N)c2[nH]cnc12 the inhibition [2] was 32% and the IC50 [3] was over 500 µM.
Compound CNc1nc(N)[nH]c(=O)c1[N+](=O)[O-] has an inhibition [2] of 53%.
Compound Nc1nc2ncc(C(=O)O)nc2c(=O)[nH]1 has an inhibition [2] of 37%.
With CN1CC=Nc2c1nc(N)[nH]c2=O the inhibition [2] was 76% and the IC50 [3] was 86.7 µM.
Compound CC1CNc2nc(N)[nH]c(=O)c2N1 (centres undefined) has an inhibition [2] of 67%.
For Nc1nc2[nH]c(=O)c(C(=O)O)nc2c(=O)[nH]1, the inhibition [2] was 70% and the IC50 [3] was 269 µM.
